Results on 43 molecules are retold here after PubChem BioAssay AID488811 (Sanford-Burnham Center for Chemical Genomics, 2010).

By EC50 is commonly meant the midpoint of the concentration-response curve.

The source made the active and inactive calls.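 Rule for the calls: active = mean EC50 below 10 µM; inactive = the rest.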

Sequence of Apelin receptor (Homo sapiens) (P35414 whole entry, looked up, the tested form may be a part): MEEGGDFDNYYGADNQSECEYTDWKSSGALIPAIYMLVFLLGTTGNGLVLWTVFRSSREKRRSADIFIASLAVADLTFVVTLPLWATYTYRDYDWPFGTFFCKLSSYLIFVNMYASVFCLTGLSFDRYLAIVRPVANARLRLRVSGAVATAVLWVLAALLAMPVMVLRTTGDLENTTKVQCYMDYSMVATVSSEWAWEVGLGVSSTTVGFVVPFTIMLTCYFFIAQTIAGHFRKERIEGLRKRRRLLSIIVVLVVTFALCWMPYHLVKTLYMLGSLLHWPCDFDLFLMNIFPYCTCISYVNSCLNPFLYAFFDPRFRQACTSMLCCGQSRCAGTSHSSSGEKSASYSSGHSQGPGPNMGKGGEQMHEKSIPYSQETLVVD

The target in this experiment is Apelin receptor (Homo sapiens) (UniProt P35414). The experiment is described as follows: APJ agonists, beta-arrestin recruitment, SAR follow-up, cell-based, luminescence (AID 488811). The settings on record: CHO-K1 AGTRL-1 PathHunter beta-arrestin. In a few lines: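 incubation = cells seeded overnight, compounds 90 min at 25 °C, dark | system = CHO-K1 APJ β-arrestin enzyme-fragment complementation cells | signal = luminescence of complemented β-gal, read 60 min after detection reagent | doses = compound dose series, 2 mM DMSO stocks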
Consider `CSc1nc(=O)cc(N)n1-c1ccc(C)cc1`, for which the EC50 is > 79 µM (inactive).
The value for `COc1ccccc1-n1c(SCC(=O)c2ccccc2)nc(O)cc1=O` was “inactive”.
As for `Cc1ccc(S(=O)(=O)ON=C2C=CC(=O)C=C2)cc1`, the EC50 is > 79 µM (inactive).
With `CCc1c(O)n(C2CCCCC2)c(=S)[nH]c1=O` the figure was > 79 µM (inactive); with `C=CCSc1nc(O)c(CC)c(=O)n1C(C)CC` (stereo not drawn), “inactive”.
The value for `C=CCn1c(SCc2ccccc2)nc(O)c(CC)c1=O` was > 79 µM (inactive).
In the case of `CCSc1nc(O)c(CC)c(=O)n1C(C)CC` (stereo not drawn), the EC50 entry was “inactive”.
The value for `CCCCSc1nc(O)c(CC)c(=O)n1C1CCCCC1` was > 79 µM (inactive).
As for `CC1=CC(=NOS(=O)(=O)c2ccccc2)C(C(C)C)=CC1=O`, the EC50 was 7.43 µM.
With `CCN1/C(=C/C(=O)c2sc(=S)n(CC)c2O)Sc2ccccc21` the figure was > 79 µM (inactive); with `CCCCSc1nnc(NC(=O)CSc2nc3ncccc3[nH]2)s1`, > 79 µM (inactive); with `Cc1cc(C)n2nc3nc(N4CCOCC4)nc(-c4ccccc4)c3c2n1`, > 79 µM (inactive).
As for `CC1=CC(=O)C(C(C)C)=CC1=NOS(=O)(=O)c1ccccc1`, the EC50 is 5.74 µM.
The value for `CCc1c(O)nc(SCc2ccccc2)n(C(C)CC)c1=O` (stereo not drawn) was > 79 µM (inactive); that for `CC1=CC(=NOS(=O)(=O)c2ccc(Cl)cc2)C=C(C)C1=O` was 2.9 µM; that for `COc1ccc(S(=O)(=O)O/N=C2\C=C(C(C)C)C(=O)C=C2C)cc1` was 4.93 µM.
For `CC1=C/C(=N\OS(=O)(=O)c2ccc(C)cc2)C(C)=CC1=O`, the EC50 is 5.4 µM.
The value for `COc1ccc(S(=O)(=O)ON=C2C=C(C)C(=O)C(C)=C2)cc1` was 2.56 µM; that for `CC1=CC(=O)C=C(C)C1=NOS(=O)(=O)c1ccccc1` was > 79 µM (inactive).
The value for `CCN1C(c2ccccc2)=C(c2ccccc2)S/C1=C/C=C1\SC(=S)N(C)C1=O` was 3.44 µM; that for `CCc1c(O)nc(SC(C)CC)n(C(C)CC)c1=O` (stereo not drawn) was “inactive”.
The value for `CC1=C/C(=N/OS(=O)(=O)c2ccc(C)cc2)C(C(C)C)=CC1=O` was 9.9 µM; that for `CC1=CC(=NOS(=O)(=O)c2ccccc2)C=C(C)C1=O` was 2.5 µM.
Regarding `CC1=C/C(=N\OS(=O)(=O)c2ccc(Cl)cc2)C=CC1=O`, the EC50 is > 79 µM (inactive).
The value for `O=S(=O)(Nc1nc(-c2ccccc2)cs1)c1ccc(Cl)cc1` was > 79 µM (inactive); that for `Cc1ccc(S(=O)(=O)Nc2nc(-c3ccccc3)cs2)cc1` was > 79 µM (inactive).
The value for `CC1=CC(=NOS(=O)(=O)c2ccccc2)C=CC1=O` was > 79 µM (inactive); that for `C=CCSc1nc(O)c(CC)c(=O)n1-c1ccc(C)cc1` was > 79 µM (inactive).
With `CCCSc1nc(O)c(CC)c(=O)n1C(C)CC` (stereo not drawn) the entry was “inactive”.
For `CN(C)CCSc1nc(O)c(-c2ccccc2)c(=O)n1-c1ccccc1`, the EC50 was > 79 µM (inactive).
Regarding `CC1=CC(=NOS(=O)(=O)c2ccc(C)cc2)C=C(C)C1=O`, the EC50 is 2.52 µM.
With `CC1=CC(=O)C=C/C1=N\OS(=O)(=O)c1ccc(C)cc1` the figure was > 79 µM (inactive); with `C=CCSc1nc(O)c(CC)c(=O)n1C1CCCCC1`, > 79 µM (inactive).
Consider `CCc1c(O)nc(SC)n(C2CCCCC2)c1=O`, for which the EC50 was > 79 µM (inactive).
With `CC1=CC(=O)C(C(C)C)=C/C1=N/OS(=O)(=O)c1ccccc1` the figure was 5.98 µM; with `CC1=C(C)C(=NOS(=O)(=O)c2ccc(C)cc2)C=CC1=O`, > 79 µM (inactive); with `CCc1c(O)nc(SCc2ccccc2)n(C2CCCCC2)c1=O`, > 79 µM (inactive).
With `O=S(=O)(Nc1nc(-c2ccccc2)cs1)c1ccc(Br)cc1` the figure was > 79 µM (inactive).
As for `CCc1c(O)nc(SC)n(C(C)CC)c1=O` (stereo not drawn), the EC50 is > 79 µM (inactive).
The value for `CC1=C/C(=N/OS(=O)(=O)c2ccccc2)C(C)=CC1=O` was 6.82 µM.
The value for `CCSc1nc(O)c(CC)c(=O)n1C1CCCCC1` was > 79 µM (inactive); that for `CCN1/C(=C\C=C2/SC(=S)N(C)C2=O)Sc2ccccc21` was > 79 µM (inactive).
With `CC1=C/C(=N/OS(=O)(=O)c2ccc(C)cc2)C=CC1=O` the figure was > 79 µM (inactive).
